Here are results for eleven compounds from ChEMBL document CHEMBL1134580, “Novel hypotensive agents from Verbesina caracasana. 8. Synthesis and pharmacology of (3,4-dimethoxycinnamoyl)-N(1)-agmatine and synthetic analogues” (2001).

Assay [1] has as its system Rattus norvegicus. Briefly: Changes in systolic Blood pressure following iv administration at (4.12 umol/kg) anesthetized rats. The class given is functional. The gist of the method: (§1)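 Adult male Wistar rats (280 ± 5 g) anesthetized with 10% (w/v) ethylurethane in saline, 1 mL/100 g ip. Trachea cannulated for spontaneous breathing, body temperature held at 37 °C, 60 min stabilization. Single iv injection into the femoral vein of a saline-dissolved drug, dose expressed as free base; n = 4 per drug. Aortic systolic/diastolic BP recorded via a femoral artery catheter and pressure transducer; peak change taken.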

Assay [2] deals with Rattus norvegicus. As to the kind of experiment: Changes in diastolic Blood pressure following iv administration at (4.12 umol/kg) anesthetized rats. The class given is functional. The gist of the method:
as §1

Assay [3] has as its system Rattus norvegicus. Briefly: Changes in diastolic blood pressure following iv administration at 4.12 umol/kg in anesthetized rats. The class given is functional, Artery. Summed up:
as §1

Assay [4] concerns Rattus norvegicus. As to the kind of experiment: Changes in systolic blood pressure following iv administration at 4.12 umol/kg in anesthetized rats. The class given is functional, Artery. Summed up: as §1
The subject of assay [5] is Rattus norvegicus. Briefly: Changes in diastolic blood pressure following iv administration at (4.12 umol/kg) anesthetized rats. Format: functional. Summed up: as §1
Assay [6] concerns Rattus norvegicus. Briefly: Changes in systolic blood pressure following iv administration at (4.12 umol/kg) anesthetized rats. Format: functional. Summed up:
as §1

Assay [7] relates to Rattus norvegicus. As to the kind of experiment: Changes in systolic Blood pressure following iv administration at (25 umol/kg) anesthetized rats. The class given is functional. Summed up: as §1
Assay [8] has as its system Rattus norvegicus. Briefly: Changes in diastolic Blood pressure following iv administration at (25 umol/kg) anesthetized rats. The class given is functional. The gist of the method: as §1
Assay [9] deals with Rattus norvegicus. As to the kind of experiment: Changes in diastolic blood pressure following iv administration at (12 umol/kg)anesthetized rats. Format: functional. The gist of the method: as §1
Assay [10] deals with Rattus norvegicus. As to the kind of experiment: Changes in systolic blood pressure following iv administration at (12 umol/kg)anesthetized rats. The class given is functional. Summed up: as §1
Assay [11] deals with Rattus norvegicus. Briefly: Changes in systolic Blood pressure following iv administration at (5 umol/kg) anesthetized rats. The class given is functional. The gist of the method:
as §1

Assay [12] deals with Rattus norvegicus. As to the kind of experiment: Changes in diastolic Blood pressure following iv administration at (5 umol/kg) anesthetized rats. The class given is functional. The gist of the method: as §1
In assay [13] the test system is Rattus norvegicus. Briefly: Changes in systolic Blood pressure following iv administration at (8 umol/kg) anesthetized rats. Format: functional. The gist of the method: as §1
Assay [14] relates to Rattus norvegicus. Briefly: Changes in diastolic Blood pressure following iv administration at (8 umol/kg) anesthetized rats. The class given is functional. The gist of the method: as §1

As to `COc1ccc(/C=C/C(=O)NCCN=C(N)N)cc1OC.CS(=O)(=O)O`, the Blood pressure in the assay with Rattus norvegicus [1] was -29 mmHg; with Rattus norvegicus [2], -33 mmHg.
For `COc1ccc(/C=C/C(=O)NCCCCN=C(N)N)cc1OC.CS(=O)(=O)O`, the Blood pressure in the assay with Rattus norvegicus [3] is -30 mmHg; in the assay on Rattus norvegicus [4] it was -21 mmHg.
For the compound `COc1ccc(C(=O)NCCCC/N=C(\N)NCC=C(C)C)cc1.CS(=O)(=O)O`, the Blood pressure in the assay with Rattus norvegicus [1] is on record as -28 mmHg; in the assay on Rattus norvegicus [2], -31 mmHg.
The like results for `COc1ccc(/C=C/C(=O)NCCCN=C(N)N)cc1OC.CS(=O)(=O)O` were, in that order, -24 mmHg and -28 mmHg.
The like results for `COc1ccc(C=CC(=O)NCCCCN=C(N)N)cc1OC` were, in that order, -12 mmHg and -10 mmHg.
On to `COc1ccc(/C=C/C(=O)NCCCCCCN=C(N)N)cc1OC.CS(=O)(=O)O`, for which the Blood pressure was -36 mmHg in the assay on Rattus norvegicus [5] and -14 mmHg with Rattus norvegicus [6].
Regarding `COc1ccc(/C=C/C(=O)NCCCCCN=C(N)N)cc1OC.CS(=O)(=O)O`, the Blood pressure in the assay with Rattus norvegicus [1] is reported as -17 mmHg; with Rattus norvegicus [2], -27 mmHg.
For `N=C(N)NCCN1CCCCCCC1` [GUANETHIDINE], the Blood pressure in the assay with Rattus norvegicus [7] is recorded as -32 mmHg; in the assay with Rattus norvegicus [8], -23 mmHg.
With `C[N+](C)(C)CCCCCC[N+](C)(C)C.[Cl-].[Cl-]` [HEXAMETHONIUM CHLORIDE], the Blood pressure is -30 mmHg in the assay on Rattus norvegicus [9] and -46 mmHg in the assay with Rattus norvegicus [10].
Take `COc1ccc(Cc2nccc3cc(OC)c(OC)cc23)cc1OC` [PAPAVERINE]: the figures for the Blood pressure with Rattus norvegicus [11] and with Rattus norvegicus [12] were -21 mmHg and -16 mmHg, respectively.
Regarding `COC(=O)[C@H]1[C@H]2C[C@@H]3c4[nH]c5cc(OC)ccc5c4CCN3C[C@H]2C[C@@H](OC(=O)c2cc(OC)c(OC)c(OC)c2)[C@@H]1OC` [RESERPINE], the values for the Blood pressure with Rattus norvegicus [13] and in the assay with Rattus norvegicus [14] were -34 mmHg and -27 mmHg, respectively.
